Most compounds without a hit are left out; they make up all but 1.8% or so of the library.
CAL PDZ FP-1: blocks peptide binding to human CAL PDZ domain; Q9HD26; purified CAL PDZ, TMR-peptide fluorescence polarization, 1 h; inhibition, % at 20 µM; hit rate 0.02% among 330,000;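 active = highest replicate inhibition of at least 40%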;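 note: plate controls were DMSO neutral control wells for no effect and unlabeled competitor peptide control wells for full effect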
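Control set: unlabelled peptide and DMSO controls / Material: purified CerCALP PDZ construct / Timing: 1 h incubation at room temperature before polarization reading / Doses: 20 µM, one dose / Detection: fluorescence polarization (mP)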
ARNT-TACC3 inh: disruptors of human ARNT/TACC3 interaction. AlphaScreen His-ARNT PAS-B/GST-TACC3 binding, luminescence; TACC3 fragment carries E629A point mutation. Q9Y6A5. hit rate 0.66% among 390,000. inhibition, % at 9.99 µM. AID 623870;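 active = mean inhibition of replicates at least 50% and at least half of replicates each reaching 50%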;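 note: 0% = complete ARNT plus TACC3 wells and 100% = ARNT alone without TACC3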
Tn7 DDE FP: inhibitors of Tn7 peptide binding to human fibrin DD(E); hit rate 0.13% among 370,000; inhibition, % at 8.3 µM; AID 720508; P02675; FP displacement of FITC-Tn7 peptide from fibrin DD(E); 0% = median of compound wells per plate;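 active = inhibition above the mean of compounds falling within the control limits plus 3 SD of them, cut at about 14% in these data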;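 note: 0% = plate median of compound wells and 100% = 10 µM Aha-Tn7 peptide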
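Also added: labelled Tn7 tracer, 0.1 µM; Assay system: human fibrin DD(E) protein; Amount: 2 µM fibrin DD(E); Schedule: 10 min compound pre-incubation, 3 h probe incubation at room temperature; Repeats: one replicate per compound; Read-out basis: percent inhibition; Measured by: fluorescence polarization of the labelled Tn7 tracer.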
DDE Tn6 FP inh: disrupts Tn6 cyclic peptide binding to fibrin D-Dimer-E complex | P02675 | Fibrin DD(E) TRITC-Tn6 fluorescence polarization displacement | inhibition, % at 8.3 µM | hit rate 0.21% among 370,000 | AID 720509;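 active = inhibition above a per-campaign cutoff: mean of compounds within control limits plus 3 SD, cut at about 15% in these data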;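 note: 0% = median of all compound wells on the plate and 100% = blocking peptide control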
GRK2 aptamer HTS: inhibitors of human GRK2 displacing RNA aptamer. hit rate 0.59% among 330,000. bead flow cytometry, FAM-aptamer displacement from GRK2. inhibition of aptamer binding, % at 10 µM. AID 488847;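 active = inhibition of aptamer binding above 40%, roughly 3 SD of noise, on plates passing a quality check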;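 note: median bead fluorescence of bound FAM aptamer so fluorescent compounds give negative values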
Target sequence (P25098 whole entry, looked up): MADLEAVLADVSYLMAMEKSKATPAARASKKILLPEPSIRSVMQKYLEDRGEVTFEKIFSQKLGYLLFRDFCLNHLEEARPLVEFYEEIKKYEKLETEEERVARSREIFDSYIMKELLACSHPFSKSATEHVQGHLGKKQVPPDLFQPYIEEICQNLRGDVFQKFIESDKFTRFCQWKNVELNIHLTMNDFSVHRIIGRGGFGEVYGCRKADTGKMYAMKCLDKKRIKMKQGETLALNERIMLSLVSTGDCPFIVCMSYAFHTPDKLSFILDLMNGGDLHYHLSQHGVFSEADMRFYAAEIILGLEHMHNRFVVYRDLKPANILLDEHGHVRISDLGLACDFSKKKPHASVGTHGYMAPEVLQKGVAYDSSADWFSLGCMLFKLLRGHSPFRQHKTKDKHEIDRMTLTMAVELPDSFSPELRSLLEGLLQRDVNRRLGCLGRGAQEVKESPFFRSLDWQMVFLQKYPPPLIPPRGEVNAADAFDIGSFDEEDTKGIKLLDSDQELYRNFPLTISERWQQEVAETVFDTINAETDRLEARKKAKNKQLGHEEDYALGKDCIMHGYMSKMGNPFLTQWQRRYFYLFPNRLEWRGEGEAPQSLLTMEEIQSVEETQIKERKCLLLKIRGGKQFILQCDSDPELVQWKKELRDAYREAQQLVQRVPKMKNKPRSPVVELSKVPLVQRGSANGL
CAL PDZ FP-2: CAL PDZ (human) peptide binding inhibition; AID 602252; Q9HD26; purified CAL PDZ, TMR-peptide fluorescence polarization, 1 h; hit rate 0.92% among 300,000; inhibition, % at 24.9 µM;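 active = mean inhibition of at least 30% with at least half of replicates also reaching 30%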;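 note: 0% = DMSO neutral control and 100% = excess unlabeled competitor peptide PRC23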
AlphaScreen ctr: counter-screen for ARNT/TACC3 inhibitors: AlphaScreen artifacts; shares compounds with ARNT-TACC3 inh; His-ARNT PASB-GST AlphaScreen artifact counter-screen, luminescence; AC50, µM (titrated, usually from 68 µM), for the others: at the top dose activity change, negative = signal decrease; hit rate 50% among 1,200;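 active = every separate test run was called active for a drop in luminescence, with AC50 within twice the top valid dose, actives reach about 71 µM in these data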
Active calls of the source: *; . = no result shown; + = active, no number; [ ] = dose if it differs, or a comment.

SMILES | CAL PDZ FP-1 | ARNT-TACC3 inh | Tn7 DDE FP | DDE Tn6 FP inh | GRK2 aptamer HTS | CAL PDZ FP-2 | AlphaScreen ctr
CCC(COC)Oc1cc(NCc2ccccc2)c2ncn(C(C)C)c2c1 (stereo not drawn) | 0 | 56* | -2 | 3 | 3 | 2 | 34µM*
C=C(C)n1c(=O)n(Cc2ccccc2C)c2ccccc21 | 0 | -7 | 7 | 9 | 0 | 3 | .
CC(NC(=O)COC(=O)c1ccc([N+](=O)[O-])o1)c1ccccc1 (stereo not drawn) | 1 | 29* | -4 | -3 | 0 | -2 | 1%
O=C(COc1ccccc1)NN1C(=O)CSC1=S | -2 | 1 | 1 | 2 | 7 | -6 | .
Cc1ccc2c(c1)C(CS(=O)(=O)NCc1ccccc1)NC2 (stereo not drawn) | . | . | -3 | 1 | . | . | .
CC1=C(SCc2ccccc2)C(=O)c2ccccc2C1=O | 2 | 24* | -6 | 2 | . | 0 | 55µM*
COc1ccc(-c2nnc(SCC(=O)NC3CC3)o2)cc1 | 1 | + | -1 | -5 | 0 | -3 | 1%
COc1ccc(-c2cn(CCCOCc3ccccc3)nn2)cc1 | 0 | 2 | -6 | -3 | 1 | -2 | .
O=S(=O)(c1cccc2cccnc12)N1CCN(Cc2ccc(OCCO)cc2)CC1 | . | 64* | . | . | . | . | 51µM*
O=C1CCN(Cc2ccccc2)C=C1c1ccc(C(F)(F)F)cc1 | 0 | + | 6 | -7 | 0 | -3 | -18%
CCC(C)c1c(N)n(S(=O)(=O)c2ccc(C)cc2)oc1=O (stereo not drawn) | 0 | 61* | 4 | 9 | . | -6 | 35µM*
O=C(C[C@@H]1C=C[C@H](NC(=O)C2CCOCC2)[C@@H](CO)O1)NCCc1cscn1 | . | 24 | . | . | . | . | .
Cn1c(-c2ccccc2)cnc1Nc1nc(-c2ccccn2)nnc1-c1ccccc1 | . | . | . | . | . | . | 2.6µM*
CN(C)CCN(C(=O)c1ccc2c(c1)CCCC2)c1nc2cc3c(cc2s1)OCCO3 | -2 | 52* | -9 | 1 | 0 | -3 | 24µM*
Cc1cc(C(=O)Nc2cccc3c2O[C@H](CN(C)S(=O)(=O)c2ccc(F)cc2)[C@@H](C)CN([C@H](C)CO)C3=O)n(C)n1 | . | 20 | . | . | . | . | .
CC(C)NC(=O)N[C@H]1CC[C@H](CCn2cc(-c3ccc(F)cc3)nn2)O[C@H]1CO | . | 25 | . | . | . | . | .
COC(=O)C1CN(C2CC2)CCS(=O)(=O)N1Cc1cn(Cc2ccc(Cl)cc2)nn1 (stereo not drawn) | . | . | 5 | 10 | . | . | .
COc1ccc(C(c2nnnn2C2CCCC2)N2CCc3ccccc3C2)cc1OC (stereo not drawn) | 1 | 58* | -10 | 1 | . | -2 | -25%
CC(=O)N1CCc2[nH]c3ccc(C)cc3c2C1 | 0 | 36* | 6 | 7 | 2 | -3 | -1%
Cc1ccc(C)c(-n2c(SCC(N)=O)nnc2-c2ccccn2)c1 | 0 | 57* | -4 | 7 | 0 | . | -26%
Cc1ccc(C(=O)NCc2ccc3c(c2)OCO3)cc1C | -1 | -4 | 3 | -5 | 2 | -1 | .
Cc1ccc(-c2cc(C(=O)NN=Cc3ccc(-c4ccccc4)cc3)[nH]n2)cc1 | . | . | -6 | 1 | . | . | .
C[C@@H]1CN([C@@H](C)CO)C(=O)CCCn2cc(nn2)CO[C@@H]1CN(C)C(=O)Nc1ccc(N2CCN(C)CC2)cc1 | . | -12 | . | . | . | . | .
COc1cc(/C=N\NC(=O)c2ccc(Cn3nc([N+](=O)[O-])c(Cl)c3C)o2)ccc1O | 1 | 24 | -3 | 0 | 2 | -3 | .
COC(=O)C(CC#Cc1ccc2c(c1)[C@]1(C(=O)N2)[C@H](c2ccc(O)cc2)N2[C@H](c3ccccc3)[C@H](c3ccccc3)OC(=O)[C@H]2[C@@H]1C(=O)N1CCCCCCC1)C(=O)OC | . | 68* | . | . | . | . | -33%[38 µM]
SMILES | CAL PDZ FP-1 | ARNT-TACC3 inh | Tn7 DDE FP | DDE Tn6 FP inh | GRK2 aptamer HTS | CAL PDZ FP-2 | AlphaScreen ctr
Cc1ccc(-n2nc3ccc(N)cc3n2)cc1 | -1 | . | -5 | -8 | 0 | -3 | .
CC(Oc1ccc(Cl)cc1)c1ccnn1S(=O)(=O)c1ccccc1 (stereo not drawn) | -1 | 13 | -9 | -13 | 0 | -4 | .
C[C@H]1CN([C@@H](C)CO)C(=O)c2cc(NC(=O)Nc3cccc4ccccc34)ccc2O[C@@H]1CN(C)C(=O)Nc1ccc(C(F)(F)F)cc1 | . | + | . | . | . | . | -31%[42 µM]
C[C@H]1CN([C@@H](C)CO)C(=O)c2cccc(NC(=O)Nc3cccc4ccccc34)c2O[C@@H]1CN(C)S(=O)(=O)c1ccc(Cl)cc1 | . | 53* | . | . | . | . | 25µM*
CO[C@@H]1CN(C)C(=O)c2cc(NS(=O)(=O)c3cccc(C)c3)ccc2OC[C@H](C)NC[C@H]1C | . | 2 | . | . | . | . | .
O=S(=O)(N[C@H]1CC[C@H](CCn2cc(-c3ccccn3)nn2)O[C@H]1CO)c1cccc(Cl)c1 | . | 63* | . | . | . | . | 55µM*
COc1cc(Cc2nccc3cc(OC)c(OC)cc23)c(S(=O)(=O)O)cc1OC | 1 | + | 1 | -3 | 12 | 1 | -4%
Cc1noc(C)c1NC(=O)Nc1ccc2c(c1)C(=O)N([C@H](C)CO)C[C@H](C)[C@H](CN(C)CC1CC1)OCCCC[C@@H](C)O2 | . | -4 | . | . | . | . | .
C[C@@H]1CCCCO[C@H](CN(C)S(=O)(=O)c2ccc(Cl)cc2)[C@H](C)CN([C@H](C)CO)C(=O)c2cc(NS(C)(=O)=O)ccc2O1 | . | 5 | . | . | . | . | .
CCOC(=O)CSc1cccc2cccnc12 | -2 | 57* | -3 | -2 | 3 | -1 | 9.3µM*
CCC(=O)N1C[C@@H](C)[C@@H](OC)CN(C)C(=O)c2ccc(NC(=O)COC)cc2OC[C@H]1C | . | -5 | . | . | . | . | .
O=c1c2ccccc2oc2ccc(Oc3ccccc3)cc12 | -1 | -18 | 7 | -1 | 2 | -3 | .
C[C@H]1CN([C@@H](C)CO)C(=O)c2cc(C#CC3(O)CCCC3)cnc2O[C@@H]1CN(C)C(=O)Nc1ccc2c(c1)OCO2 | . | 2 | . | . | . | . | .
c1ccc(-c2nc3cc4ccccc4cc3[nH]2)nc1 | -3 | 15* | 1 | -16 | 0 | -6 | -36%
C[C@H]1CCCCO[C@H](CN(C)CC2CCCCC2)[C@@H](C)CN([C@@H](C)CO)C(=O)c2cc(NS(=O)(=O)c3ccc(F)cc3)ccc2O1 | . | -3 | . | . | . | . | .
COc1ccc(OC)c2nc3c(C(=O)NCCN(C)C)cccc3nc12 | 0 | 20* | -5 | -8 | . | -2 | -5%
CC(Nc1nc(-c2ccccn2)nnc1-c1ccccc1)c1ccccc1 (stereo not drawn) | . | . | . | . | . | . | 2.3µM*
COc1ccccc1S(=O)(=O)N(C)C[C@@H]1Oc2cc(/C=C/c3ccccc3)ccc2S(=O)(=O)N([C@H](C)CO)C[C@H]1C | . | -4 | . | . | . | . | .
CCCCNC(=O)Nc1ccccc1Br | -1 | -17 | 5 | 7 | 1 | 1 | .

Assay outcomes from PubChem BioAssay.
